Source: PubChem BioAssay (Broad Institute)
Sampled rows, rich in hits. Any-hit rate of the full collection: about 2.9%.
SIRT5 block: inhibitors of human sirtuin-5 desuccinylase; Q9NXA8; Purified SirT5, succinyl-peptide AMC, trypsin-coupled fluorescence; inhibition, % at 15 µM; 330,000 compounds, 1.1% hits; AID 652115; in the data active = inhibition above about 15%; inconclusive = no clear call, values can overlap the other calls
Target sequence (Q9NXA8 whole entry, looked up): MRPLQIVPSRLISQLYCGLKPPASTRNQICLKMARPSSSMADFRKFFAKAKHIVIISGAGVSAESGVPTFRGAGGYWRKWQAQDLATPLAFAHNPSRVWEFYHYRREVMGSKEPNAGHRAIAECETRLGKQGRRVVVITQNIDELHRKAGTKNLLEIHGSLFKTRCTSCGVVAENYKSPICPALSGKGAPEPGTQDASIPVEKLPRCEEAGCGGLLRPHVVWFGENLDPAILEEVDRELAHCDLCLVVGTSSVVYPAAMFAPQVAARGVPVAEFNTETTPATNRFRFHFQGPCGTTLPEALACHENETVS
DENV2 CPE rescue: DENV2-induced cell death inhibition. DENV2-infected cells, cytopathic effect rescue, plate reader. CPE inhibition, % at 9.99 µM. 350,000 compounds, 1.7% hits. AID 651640; in the data active = CPE inhibition above about 20%, passing the limit was not always enough; inconclusive = no clear call, values can overlap the other calls; tested in BHK-21 cells;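 note: 0% = median of neutral control wells and 100% = median of positive control wells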
E-sel inducer: induces E-selectin expression in human endothelial cells; P16581; HUVEC E-selectin immunofluorescence imaging; normalized: neutral wells 0, TNF-alpha wells 100; activation, % at 7.58 µM; 260,000 compounds, 0.37% hits;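 active = mean E-selectin-positive cell signal at least 10% of the positive control, reached in at least 60% of replicates, without over 20% cell loss; inconclusive = no rule given, readout overlaps actives, possibly toxicity-flagged; inactive = the rest, including those meeting only one limit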
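Assay system: HUVEC, human umbilical vein endothelial cells / Amount: 3,000 HUVEC/well / Controls: TNF-alpha positive control, DMSO neutral control / Compound dosing: single concentration / Medium: EGM-2 over gelatin coat / Evaluation: percent E-selectin-positive cells / Signal: immunofluorescence imaging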
Active calls of the source: *; u = inconclusive; x = not tested or not shown; ! = repeats disagree.

SMILES	SIRT5 block	DENV2 CPE rescue	E-sel inducer
CCOC(=O)[C@H]1[C@H]2COc3ccc(Br)cc3[C@H]2N2C(=O)CNC(=O)[C@@]12C	-5	62*	0
N#C[C@H]1[C@@H](c2ccc(C3=CCCCC3)cc2)[C@H](CO)N1C(=O)NC1CCCC1	x	10	3
CCN(c1ccccc1)S(=O)(=O)c1ccc(OC)c(NC(=O)COc2ccc(C(C)=O)cc2)c1	0	5	0
COc1ccc(NC(=O)c2ccc3[nH]c(C)c(C)c3c2)c(OC)c1	-4	-1	1
CN(C)CCCNC(=O)C[C@@H]1CC[C@@H](NC(=O)Cc2cccnc2)[C@@H](CO)O1	0	6	0
O=C1Nc2ccccc2N(C(=O)c2ccc3ccccc3c2)C1c1nc2ccccc2[nH]1 (centres undefined)	16*	-11	0
O=C(C[C@H]1C[C@@H]2c3cc(NC(=O)Nc4ccccc4F)ccc3O[C@@H]2[C@H](CO)O1)NCc1ccncc1	1	5	0
COc1ccc(S(=O)(=O)N(C)C[C@@H]2Oc3c(NC(=O)NC4CCCCC4)cccc3C(=O)N([C@H](C)CO)C[C@@H]2C)cc1	4	-2	1
CCCNC(=O)Nc1ccc2c(c1)OC[C@@H](C)N(S(C)(=O)=O)C[C@H](C)[C@H](OC)CN(C)C2=O	-1	-14	0
CCOc1cc(/C=C2\CN(C)C/C(=C\c3ccc(O)c(OCC)c3)C2=O)ccc1O	0	14	0
Cc1ccc(-n2c(=S)sc3c(=O)n(-c4ccccc4C)c(SCC(=O)O)nc32)cc1C	1	1	0
C[C@H](CO)N1C[C@H](C)[C@H](CN(C)C(=O)c2cc(-c3ccccc3)on2)OCc2cnnn2CCCC1=O	18*!	u	0
O=C(COc1ccc2c(-c3ccccc3)cc(=O)oc2c1)NC1CCS(=O)(=O)C1 (centres undefined)	x	143*	x
CN(c1cccnc1)c1ccc(NC(=O)Cc2cn(Cc3ccccc3)c3ccccc23)cc1Br	x	2	0
CC(C)Oc1ccc(F)cc1-c1cc(C(=O)NCc2cccs2)[nH]n1	0	u	0
O=C(Nc1cc(F)ccc1F)N1CC(=O)N2[C@H](CO)[C@H](c3ccc(C#CC4CCCCC4)cc3)[C@@H]2C1	17*	-8	0
C[C@@H]1CN([C@@H](C)CO)C(=O)c2cc(NS(=O)(=O)c3ccccc3)ccc2O[C@@H](C)CCCCO[C@H]1CN(C)Cc1ccncc1	6	-3	x
COc1cc(-c2cnc3c(NC(C)=O)cc(-c4ccccc4CN(C)C)cn23)cc(OC)c1OC	x	25*	x
COc1ccccc1CNC(=O)C[C@H]1C[C@H]2c3cc(NC(=O)C4CCOCC4)ccc3O[C@H]2[C@H](CO)O1	-1	8	0
CC(C)(C)NC(=O)C(c1ccc(F)cc1)N(CC1CCCO1)C(=O)c1csnn1 (centres undefined)	-1	3	0
O=C(CSc1nnc(COc2ccc(Br)cc2)o1)N1CCOCC1	-4	x	x
COc1ccc(N(CC(=O)Nc2ccc3c(c2)OCO3)S(=O)(=O)c2ccccc2)cc1	0	19	-1
CCCCCCCCN1C(=O)[C@H](CC(=O)NCCC(C)C)C[C@@]2(C(=O)OCC)CCCC=C12	21*	20*	x
CN1CCN(c2ccc(C(CC(N)=O)NC(=O)c3ccccc3)cc2[N+](=O)[O-])CC1 (centres undefined)	x	18	0
C[C@H]1CN([C@@H](C)CO)C(=O)c2cc(N(C)C)ccc2O[C@@H]1CN(C)C(=O)Nc1ccc(F)cc1	x	11	x
SMILES	SIRT5 block	DENV2 CPE rescue	E-sel inducer
Cc1c(C(=O)N2CCCC2)oc2ccc(Br)cc12	1	53*	x
COCC(=O)N1C[C@H](C)[C@H](OC)CN(C)C(=O)c2cc(NC(=O)C3CCC3)ccc2OC[C@@H]1C	24*	-6	0
CC(=O)Nc1ccccc1C(=O)C(=O)Nc1ccc(Cl)cc1	x	2	3
C=C(C)C(=O)Nc1cccc(C2=NOC3(C2)C[C@@H](C(N)=O)N(C(=O)/C(C)=C/C)C3)c1 (some centres undefined)	2	0	0
C[C@H]1CN([C@@H](C)CO)C(=O)c2cc(NC(=O)CCN3CCOCC3)ccc2O[C@H]1CN(C)Cc1ccc(C(F)(F)F)cc1	-3	2	4
COc1ccc(S(=O)(=O)Nc2ccc3c(c2)C(=O)N([C@@H](C)CO)C[C@H](C)[C@H](CN(C)S(=O)(=O)c2ccc(Cl)cc2)O3)cc1	x	15	59*
Cn1c(SCC(=O)Nc2ccccc2)nnc1C(F)(F)F	0	0	-1
COc1cc(-c2nnc(SCC(=O)c3ccccc3)o2)cc(OC)c1OC	-9	x	x
O=C(CN1C(=O)c2ccccc2C1=O)NC1(C(=O)O)CCCC1	0	0	0
CCc1nc2c(OCc3cccc(Cl)c3)cccn2c1N(C)C(=O)c1ccncc1	x	12	0
CC(C)(C)c1ccc(CC(=O)N2CCC2(C)C(=O)NS(=O)(=O)Cc2ccccc2)cc1 (centres undefined)	7	-6	0
CC(C)(C)OC(=O)C[C@H]1C/C=C\C[C@H](CC(=O)N[C@@H](CO)Cc2ccccc2)C(=O)N[C@H](C(C)(C)C)COC1=O	-1	63*	0
CCC(=O)Nc1ccc2c(c1)C(=O)N(C)C[C@@H](OC)[C@H](C)CN(CC1CCCCC1)[C@@H](C)CO2	22*	-4	0
COc1cc(/C=C2\NC(=O)NC2=O)cc(Br)c1OC	17*	u	x
CO[C@H]1CN(C)C(=O)c2ccc(NS(=O)(=O)c3cccc(F)c3)cc2OC[C@H](C)N(C(=O)Cc2cccnc2)C[C@H]1C	x	23*	0
C[C@H]1CN([C@@H](C)CO)C(=O)c2c(c3ccccc3n2C)-c2ccccc2CO[C@@H]1CN(C)Cc1cccc(F)c1	18*	0	-1
COc1ccc(-c2ccc3c(c2)S(=O)(=O)c2cccc(C(=O)NCc4ccccc4Cl)c2C3=O)cc1OC	-4	-12	1
COC(=O)c1c(C)nsc1NC(=O)Oc1ccccc1	-6	-1	1
CC(C)(C)c1ccc(S(=O)(=O)N(CCCN2CCOCC2)Cc2cccs2)cc1	x	4	0
COc1ccccc1/C=C1/SC(=S)N(CCC(=O)Nc2cccnc2)C1=O	6	-2	x
Cc1ccc(S(=O)(=O)N(C)C[C@@H]2OCCCC[C@@H](C)Oc3ccc(NS(=O)(=O)c4ccc(F)cc4)cc3C(=O)N([C@@H](C)CO)C[C@@H]2C)cc1	29*	-2	0
OC[C@@H]1Nc2ccc(-c3ccccc3)cc2[C@H]2[C@@H]1CCN2Cc1ccc(F)cc1	-1	49*	1
Cc1cc2ccccc2n1CCNC(=O)c1ccc(S(=O)(=O)N2CCCCC2)cc1	-7	-7	93*
COC(=O)[C@H](Cc1ccc(O)cc1)NC(=O)Cn1cnc(C(=O)Nc2ccc(C)c(C)c2)n1	-2	14	0
CCCN(C)C[C@H]1OCCCC[C@H](C)Oc2ccc(NS(=O)(=O)c3c(C)noc3C)cc2C(=O)N([C@@H](C)CO)C[C@H]1C	2	32*	0
